Source: ChEMBL document CHEMBL1811767, “Quinoxalin-2(1H)-one derivatives as inhibitors against hepatitis C virus” (J Med Chem, 2011)

Columns and labels:
[1] = Cytotoxicity against human Huh7ET cells by CytoTox-one cell proliferation assay; format: cell-based; details: Huh-7
Outline: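 Parallel plate of replicon Huh 7 ET cells (5000/well, DMEM without G418), compounds from DMSO stocks diluted in DMEM, 72 h. Viability by tetrazolium-based CytoTox-1 proliferation assay. Mean of four replicates; IC50 = concentration decreasing cell viability by 50%.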

[2] = Selectivity index, ratio of IC50 for human Huh7ET cells to EC50 for Hepatitis C virus; format: toxicity, cell-based, Huh-7; details: read-out: Ratio IC50/EC50
Outline: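 SI taken as IC50 (CytoTox-1 viability, Huh 7 ET replicon cells, 72 h) divided by EC50 (replicon luciferase, same cells and exposure); each from four-replicate averages.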

Hepatitis C virus [3] = experiment: Antiviral activity against Hepatitis C virus infected in human Huh7ET cells assessed as inhibition of dicistronic viral RNA replication after 72 hrs by luciferase reporter gene assay; format: functional, organism-based, Hepacivirus hominis; details: Huh-7, 72 h
Outline: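 HCV replicon Huh 7 ET cells seeded 5000/well in DMEM without G418 overnight; compounds dissolved in DMSO, diluted in DMEM, dose-response. After 72 h, replicon-derived luciferase read by Steady-Glo. Mean of four replicates; EC50 = concentration inhibiting HCV RNA replication by 50%.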

[4] = Cytotoxicity against human Huh7ET cells at 20 uM by CytoTox-one cell proliferation assay; format: cell-based; details: huh-7, 20 µM
Outline: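 Huh 7 ET replicon cells exposed to single 20 μM for 72 h in primary screen; viability by tetrazolium-based CytoTox-1 assay, reported as percent relative to control cells.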

Hepatitis C virus [5] = experiment: Antiviral activity against Hepatitis C virus infected in human Huh7ET cells assessed as inhibition of dicistronic viral RNA replication at 20 uM after 72 hrs by luciferase reporter gene assay; format: functional, Hepacivirus hominis, Huh-7; design: scale not given: the % may be the effect or the level left
Outline: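 Primary screen at single 20 μM in replicon Huh 7 ET cells (5000/well, DMEM without G418, overnight seeding). After 72 h exposure, replicon luciferase measured with Steady-Glo. Value expressed as percent inhibition relative to control cells.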

| Structure (SMILES) | EC50 (Hepatitis C virus [3]) [µM] | IC50 [1] [µM] | selectivity ratio [2] | Cell viability relative to control [4] [%] | Activity (Hepatitis C virus [5]) [%] |
| --- | --- | --- | --- | --- | --- |
| CC(C)c1nc2cc(N(C)C3CCCCC3)c(Nc3nc(-c4ccccc4)cs3)cc2[nH]c1=O | 8.62 | 67.4 | 7.8 |  |  |
| CSCCc1nc2cc(N(C)C3CCCCC3)c(Nc3nc(-c4ccccc4)cs3)cc2[nH]c1=O | > 20 | 86 | < 4.3 |  |  |
| CN(c1ccccc1)c1cc2ncc(=O)[nH]c2cc1Nc1nc(-c2ccccc2)cs1 | 4.61 | 15.9 | 3.4 |  |  |
| CN(c1cc2ncc(=O)[nH]c2cc1NC(=N)NCc1ccccn1)C1CCCCC1 | > 20 | 48.6 | < 2.4 |  |  |
| CCOC(=O)C1CCN(c2cc3ncc(=O)[nH]c3cc2Nc2nc(-c3ccccc3)cs2)CC1 |  |  |  | 59.6 | 37.6 |
| O=c1cnc2cc(OC3CCCCC3)c(Nc3nc(-c4ccccc4)cs3)cc2[nH]1 |  |  |  | 74.4 | 4.9 |
| COc1cc(C(=O)NC(=S)Nc2cc3[nH]c(=O)cnc3cc2N(C)C2CCCCC2)cc(OC)c1OC | 5.16 | 15.9 | 3.1 |  |  |
| CN(c1cc2ncc(=O)[nH]c2cc1NC(=N)NCc1ccc(Cl)cc1)C1CCCCC1 | 3.94 | 4.4 | 1.12 |  |  |
| CCN(c1cc2ncc(=O)[nH]c2cc1Nc1nc(-c2ccccc2)cs1)C1CCCCC1 |  |  |  | 58 | 35 |
| CN(c1cc2ncc(=O)[nH]c2cc1NC(=S)NC(=O)c1cccc2ccccc12)C1CCCCC1 | 5.48 | 9.98 | 1.82 |  |  |
| O=c1cnc2cc(N3CCOCC3)c(Nc3nc(-c4ccccc4)cs3)cc2[nH]1 | 5.19 | 58.3 | 11.2 |  |  |
| CN(c1cc2c(cc1Nc1nc(-c3ccccc3)cs1)NC(=O)CO2)C1CCCCC1 | 15.4 | 17.5 | 1.1 |  |  |
| CN(c1cc2ncc(=O)[nH]c2cc1Nc1nc(C(F)(F)F)cs1)C1CCCCC1 | 8.12 | 37.4 | 4.6 |  |  |
| O=c1cnc2cc(N3CCCCC3)c(Nc3nc(-c4ccccc4)cs3)cc2[nH]1 |  |  |  | 35.1 | 9 |
| COc1ccc(CNC(=N)Nc2cc3[nH]c(=O)cnc3cc2N(C)C2CCCCC2)cc1 | > 20 | 19.5 | < 0.98 |  |  |
| Cc1nc2cc(N(C)C3CCCCC3)c(Nc3nc(-c4ccccc4)cs3)cc2[nH]c1=O | 3.91 | 12.3 | 3.15 |  |  |
| CN(c1cc2ncc(=O)[nH]c2cc1NC(=N)NCc1ccc(F)cc1)C1CCCCC1 | 12.8 | 10.2 | 0.8 |  |  |
| CN(c1cc2ncc(=O)[nH]c2cc1Nc1nc(-c2ccc(-c3ccccc3)cc2)cs1)C1CCCCC1 | > 20 | 82 | < 4.1 |  |  |
| CN(c1cc2ncc(=O)[nH]c2cc1NC(=S)NC(=O)c1ccc(OC(F)(F)F)cc1)C1CCCCC1 | 2.33 | 6.47 | 2.78 |  |  |
| CN(c1cc2ncc(=O)[nH]c2cc1NC(=S)NC(=O)c1ccccc1)C1CCCCC1 | 2.42 | 11.1 | 4.57 |  |  |
| CN(c1cc2ncc(=O)[nH]c2cc1NC(=N)NCc1ccc(OC(F)(F)F)cc1)C1CCCCC1 | 3.97 | 3.7 | 0.9 |  |  |
| CN(c1cc2ncc(=O)[nH]c2cc1Nc1nc(-c2ccco2)cs1)C1CCCCC1 | 12.2 | 11.9 | 1 |  |  |
| CN(C)c1cc2ncc(=O)[nH]c2cc1Nc1nc(-c2ccccc2)cs1 | > 20 | 57.5 | < 2.9 |  |  |
| CN(c1cc2ncc(=O)[nH]c2cc1NC(=N)NCc1ccccc1)C1CCCCC1 | 11.4 | 9.94 | 0.87 |  |  |
| CN(c1cc2c(cc1Nc1nc(-c3ccccc3)cs1)[nH]c(=O)c1cccn12)C1CCCCC1 | 1.82 | 18 | 9.9 |  |  |
| CN(c1cc2ncc(=O)[nH]c2cc1NC(=S)NC(=O)c1ccco1)C1CCCCC1 | 1.8 | 17.3 | 9.6 |  |  |
| CN(c1cc2ncc(=O)[nH]c2cc1Nc1nc(-c2ccc(C#N)cc2)cs1)C1CCCCC1 | 6.07 | 18.1 | 2.98 |  |  |
| CN(c1cc2ncc(=O)[nH]c2cc1NC(=S)Nc1cccc2ccccc12)C1CCCCC1 | > 20 | 43.6 | < 2.2 |  |  |
| CN(c1cc2ncc(=O)[nH]c2cc1Nc1nc(-c2ccc(F)cc2)cs1)C1CCCCC1 | 5.26 | 9.92 | 1.9 |  |  |

More lines, main results first:

| EC50 (Hepatitis C virus [3]) [µM] | Structure (SMILES) | IC50 [1] [µM] | selectivity ratio [2] | Cell viability relative to control [4] [%] | Activity (Hepatitis C virus [5]) [%] |
| --- | --- | --- | --- | --- | --- |
| 16.4 | CN(c1cc2ncc(=O)[nH]c2cc1NC(=S)NC(=O)c1ccc(Cl)nc1)C1CCCCC1 | 34.5 | 2.1 |  |  |
| 6.77 | CN(c1cc2ncc(=O)[nH]c2cc1NC(=S)NC(=O)/C=C/c1ccccc1)C1CCCCC1 | 11 | 1.6 |  |  |
| 11.4 | CN(c1cc2ncc(=O)[nH]c2cc1NC(=O)Nc1ccccc1)C1CCCCC1 | 5.52 | 0.5 |  |  |
| 5.49 | CN(c1cc2ncc(=O)[nH]c2cc1Nc1nc(-c2cccnc2)cs1)C1CCCCC1 | 11.5 | 2.09 |  |  |
| 1.19 | CN(c1cc2c(cc1Nc1nc(-c3ccccc3)cs1)NC(=O)C1CCCCN21)C1CCCCC1 (centres undefined) | 11 | 9.27 |  |  |
| 5.39 | CN(c1cc2ncc(=O)[nH]c2cc1Nc1nc(-c2ccc(Cl)cc2)cs1)C1CCCCC1 | 16.7 | 3.1 |  |  |
| 1.27 | CCN(CC)c1cc2ncc(=O)[nH]c2cc1Nc1nc(-c2ccccc2)cs1 | 22.8 | 17.9 |  |  |
| > 20 | CN(c1cc2ncc(=O)[nH]c2cc1Nc1nc(-c2cccs2)cs1)C1CCCCC1 | 71.3 | < 3.6 |  |  |
| 4.19 | CC(C)Cc1nc2cc(N(C)C3CCCCC3)c(Nc3nc(-c4ccccc4)cs3)cc2[nH]c1=O | 33.3 | 7.9 |  |  |
| > 20 | CN(c1cc2ncc(=O)[nH]c2cc1Nc1nc(-c2ccc3c(c2)OCO3)cs1)C1CCCCC1 | 61.2 | < 3.1 |  |  |
| 4.59 | CN1CCN(c2cc3ncc(=O)[nH]c3cc2Nc2nc(-c3ccccc3)cs2)CC1 | 10.2 | 2.2 |  |  |
| 3.27 | Cc1ccsc1C(=O)NC(=S)Nc1cc2[nH]c(=O)cnc2cc1N(C)C1CCCCC1 | 12.6 | 3.84 |  |  |
| 3.81 | CCCN(CCC)c1cc2ncc(=O)[nH]c2cc1Nc1nc(-c2ccccc2)cs1 | 31.6 | 8.3 |  |  |
| 4.57 | CN(c1cc2ncc(=O)[nH]c2cc1Nc1nc2c(s1)Cc1ccccc1-2)C1CCCCC1 | 10.9 | 2.39 |  |  |
| 13.1 | CN(c1cc2ncc(=O)[nH]c2cc1N1C(=O)CN(c2cccc3ccccc23)C1=S)C1CCCCC1 | 11.2 | 0.85 |  |  |
| > 20 | CN(c1cc2nc(Cc3ccccc3)c(=O)[nH]c2cc1Nc1nc(-c2ccccc2)cs1)C1CCCCC1 | 42 | < 2.1 |  |  |
| > 20 | CN(c1cc2ncc(=O)[nH]c2cc1NC(=S)Nc1ccc(F)cc1)C1CCCCC1 | 64.3 | < 3.2 |  |  |
| 2.97 | CN(c1cc2ncc(=O)[nH]c2cc1NC(=S)NC(=O)c1ccc(F)cc1)C1CCCCC1 | 11.4 | 3.8 |  |  |
| > 20 | CN(c1cc2ncc(=O)[nH]c2cc1NC(=S)Nc1cccc(C(F)(F)F)c1)C1CCCCC1 | 78.4 | < 3.9 |  |  |
| 6.8 | CN(c1cc2ncc(=O)[nH]c2cc1Nc1nc(-c2cccc3ccccc23)cs1)C1CCCCC1 | 57.4 | 8.4 |  |  |
| 4.08 | CN(c1cc2ncc(=O)[nH]c2cc1NC(=S)NC(=O)c1cccc(C(F)(F)F)c1)C1CCCCC1 | 31.5 | 7.5 |  |  |
| > 20 | CN(c1cc2ncc(=O)[nH]c2cc1NC(=S)Nc1ccccc1)C1CCCCC1 | 49.6 | < 2.8 |  |  |
| > 20 | COc1ccc(-c2csc(Nc3cc4[nH]c(=O)cnc4cc3N(C)C3CCCCC3)n2)cc1 | 15 | < 0.75 |  |  |
| > 20 | CN(c1cc2ncc(=O)[nH]c2cc1NC(=N)NCc1cccc(C(F)(F)F)c1)C1CCCCC1 | 54 | < 2.7 |  |  |
| 2.21 | CN(c1cc2ncc(=O)[nH]c2cc1N1CC(=O)N(c2ccccc2)C1=S)C1CCCCC1 | 2.99 | 1.4 |  |  |
| 9.84 | CN(c1cc2ncc(=O)[nH]c2cc1NC(=O)Nc1cccc2ccccc12)C1CCCCC1 | 5.33 | 0.5 |  |  |
| > 20 | CN(c1cc2c(cc1Nc1nc(-c3ccccc3)cs1)NC(=O)CS2)C1CCCCC1 | 13.8 | < 0.69 |  |  |
